Laboratory results: ChEMBL document CHEMBL4842360, “Discovery of a Bicyclic Peptidyl Pan-Ras Inhibitor” (J Med Chem, 2021)
Active and inactive are the calls of the source. The rule behind the calls is not given here. Numbered stars: 1 amine (or outer) side, 2 acyl side, 3 side chain; on linkers, the order of the positions; unused ones are H or OH. Bridge positions count the residues as written; N and C are the ends. Square brackets hold non-standard residues; d marks the D form. Peptide text beside a SMILES is read from it. Trimesoyl = O=C(c1cc(C(=O)[*:2])cc(C(=O)[*:3])c1)[*:1]; d2Nal = N[C@H](Cc1ccc2ccccc2c1)C(=O)O; Phg = N[C@H](C(=O)O)c1ccccc1; Orn = NCCC[C@H](N)C(=O)O; Dap = NC[C@H](N)C(=O)O

Tests used:
[1] = Drug localization in human HeLa cells assessed as mean fluorescence intensity at 5 uM incubated for 2 hrs in presence of 1% FBS by flow cytometry relative to CPP12; format: ADME, cell-based
Procedure, shortened: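 HeLa cells treated with 5 μM fluorescein-labeled peptide and analysed by flow cytometry. Mean fluorescence intensity expressed relative to FITC-labeled CPP12 (100%).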

[2] = Drug distribution in human NCI-H358 cells assessed as diffuse fluorescence throughout the entire cell volume at 5 uM incubated for 2 hrs by live-cell confocal microscopy; format: ADME, cell-based; conditions: nci-h358, 2 h
Procedure, shortened: (§1)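 HeLa, H358 or A549 cells treated with 5 μM fluorescein-labeled peptide for 2 h, then imaged by live-cell confocal microscopy for intracellular fluorescence pattern.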

[3] = Drug distribution in human A549 cells assessed as diffuse fluorescence throughout the entire cell volume at 5 uM incubated for 2 hrs by live-cell confocal microscopy; format: ADME, cell-based; conditions: a549, 2 h; procedure, shortened: as §1
[4] = Drug distribution in human A549 cells assessed as accumulation in plasma membrane at 5 uM incubated for 2 hrs by live-cell confocal microscopy; format: ADME, cell membranes; conditions: a549, 2 h; procedure, shortened: as §1
[5] = Antiproliferative activity against human NCI-H1915 cells harboring HRas Q61L mutant incubated for 96 hrs by CellTiter-Glo2 assay; format: functional, cell-based; conditions: NCI-H1915, Lung
Procedure, shortened: (§2)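 Cells plated at 5,000/well, grown overnight, then exposed to serially diluted peptide (0–40 μM) in medium with 10% FBS for 96 h at 37 °C, 5% CO2. Viability read by CellTiter-Glo 2.0 luminescence after 15 min at RT.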

HEK-293T = experiment: Cytotoxicity against HEK293T cells incubated for 96 hrs by CellTiter-Glo2 assay; format: cell-based; conditions: Homo sapiens; procedure, shortened: as §2
NCI-H358 [6] = experiment: Induction of apoptosis in human NCI-H358 cells assessed as live cells at 1 uM incubated for 24 hrs by Alexa Fluor 488 annexin V/propidium iodide staining based assay (reference value: 87%); format: functional
NCI-H358 [7] = experiment: Induction of apoptosis in human NCI-H358 cells assessed as early apoptotic cells at 5 uM incubated for 24 hrs by Alexa Fluor 488 annexin V/propidium iodide staining based assay (reference value: 3.05%); format: functional
NCI-H358 [8] = experiment: Induction of apoptosis in human NCI-H358 cells assessed as necrotic cells at 5 uM incubated for 24 hrs by Alexa Fluor 488 annexin V/propidium iodide staining based assay (reference value: 0.699%); format: functional
NCI-H358 [9] = experiment: Induction of apoptosis in human NCI-H358 cells assessed as necrotic cells at 10 uM incubated for 24 hrs by Alexa Fluor 488 annexin V/propidium iodide staining based assay (reference value: 0.699%); format: functional
NCI-H358 [10] = experiment: Induction of membrane disruption in human H358 cells assessed as LDH release up to 20 uM incubated for 45 mins by absorbance method; format: functional, cell-based; conditions: dose microM <=20, time […]
A549 [11] = experiment: Antitumor activity against human A549 cells xenografted in mouse assessed as average tumor volume at 1 mg/kg, iv administered for 9 days measured every other day (reference value: 100 mm3); format: functional; conditions: time 9 day
Procedure, shortened: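 Nude mice given ~1.5 million A549 cells subcutaneously. Once tumors reached ~40 mm3, groups of n = 6 received peptide at 1 or 5 mg/kg/day or PBS vehicle by tail-vein injection for 9 days. Tumor volume was tracked, and tumors were weighed at harvest.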

NCI-H358 [12] = experiment: Antitumor activity against human NCI-H358 cells xenografted in mouse assessed as suppression of tumor growth at 5 mg/kg, iv administered for 9 days measured every other day; format: functional, organism-based; conditions: time 9.0 day
Procedure, shortened: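 H358 xenograft in mice; peptide given daily at 5 mg/kg i.v. for 9 days, with tumor growth followed over that period.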

A549 [13] = experiment: Antitumor activity against human A549 cells xenografted in mouse assessed as reduction in ERK phosphorylation at 1 to 5 mg/kg, iv administered for 9 days measured every other day by immunohistochemical staining method; format: functional, organism-based; conditions: dose 1-5 mg/kg, time 9.0 day
DLD-1 = experiment: Antiproliferative activity against human DLD-1 cells harboring KRAS G13D mutant incubated for 96 hrs by CellTiter-Glo2 assay; format: functional, cell-based; conditions: DLD-1, 96 h; procedure, shortened: as §2

**Q.** Which Drug uptake [1] does the source give for `C[C@@H](NC(=O)[C@H](Cc1ccccc1)NC(=O)[C@@H](CCCNC(=N)N)NC(=O)[C@H](CCCN)NC(=O)[C@@H]1CNC(=O)c2cc3cc(c2)C(=O)N[C@H](Cc2ccc4ccccc4c2)C(=O)N[C@@H](CO)C(=O)N[C@@H](CC(N)=O)C(=O)N[C@H](Cc2ccc4ccccc4c2)C(=O)N[C@@H](c2ccccc2)C(=O)N[C@@H](CCCCNC3=O)C(=O)N[C@H](Cc2ccccc2)C(=O)N[C@@H](CCC(N)=O)C(=O)N[C@H](CCCNC(=N)N)C(=O)N[C@@H](CCCNC(=N)N)C(=O)N1)C(N)=O` ([d2Nal]SN[d2Nal][Phg]K[dF]Q[dR]R[Dap][Orn][dR]F[dA]-NH2; linker N-6-11 via Trimesoyl) here?
**A.** 226%

**Q.** And the Drug uptake [2]?
**A.** Active

**Q.** And the Drug uptake [3]?
**A.** Active

**Q.** And the Drug uptake [4]?
**A.** Active

**Q.** And the EC50 [5]?
**A.** 6.8 µM

**Q.** What about the EC50 (HEK-293T) of the same compound?
**A.** ≥ 20 µM

**Q.** What about the Activity (NCI-H358 [6]) of the same compound?
**A.** 87.7%

**Q.** What about the Activity (NCI-H358 [7]) of the same compound?
**A.** 14.7%

**Q.** What about the Activity (NCI-H358 [8]) of the same compound?
**A.** 1.14%

**Q.** And the Activity (NCI-H358 [9])?
**A.** 0.493%

**Q.** What about the Activity (NCI-H358 [10]) of the same compound?
**A.** inactive

**Q.** What about the Activity (A549 [11]) of the same compound?
**A.** 50 mm3

**Q.** And the Activity (NCI-H358 [12])?
**A.** Active

**Q.** What about the Activity (A549 [13]) of the same compound?
**A.** Active

**Q.** And the EC50 (DLD-1)?
**A.** 4.9 µM
